Tests used:
[1] = molecular target: T1, Poly [ADP-ribose] polymerase 1 (Homo sapiens, UniProt P09874); assay: Inhibition of GST-tagged recombinant human PARP-1 expressed in Escherichia coli after 30 mins by fluorescence-based assay
[2] = molecular target: T1, Poly [ADP-ribose] polymerase 1; assay: Inhibition of PARP-1-mediated PARylation in H2O2-induced human HeLa cells preincubated for 3 hrs followed by H2O2 addition measured after 5 mins by Draq5 staining-based fluorescence assay; format: cell-based
Method in brief: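 HeLa cell PARylation assay; EC50 values are the mean of two experiments.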

[3] = Growth inhibition of human MDA-MB-436 cells after 7 days by SRB assay; settings: MDA-MB-436, 7 days
[4] = system: MX1; assay: Antitumor activity against human MX1 cells xenografted in SCID beige mouse assessed as tumor volume inhibition at 200 mg/kg, ip administered qd for 5 days per week up to 3 weeks relative to control; format: functional; set-up: scale not given: the % may be the effect or the level left; settings: route intraperitoneal
Method in brief: (§1)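 MX1 breast carcinoma cells were xenografted into athymic SCID beige mice, with dosing starting 7 days after tumor injection. Compound was given intraperitoneally at 200 mg/10 mL/kg, schedule qdx5/wx3w, versus a vehicle group; 8 mice per group. Tumor volume and body weight loss were read at day +38. Tumor volume was compared with the vehicle group by Mann-Whitney test.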

[5] = Half life in human hepatocytes; format: ADME, cell-based, Hepatocyte
[6] = Metabolic stability in human plasma assessed as compound recovery after 2 hrs; format: ADME, cell-free; settings: read-out: Drug recovery
[7] = Ratio of drug level in blood to plasma (unknown origin) after 60 mins; format: ADME; settings: blood and plasma
[8] = Activity at P-gp (unknown origin); format: ADME; settings: human
[9] = Efflux ratio of permeability in human Caco2 cells; format: ADME, cell-based; settings: Caco-2
Method in brief: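 Bidirectional Caco-2 cell monolayer permeability assay; the efflux ratio was derived from the two transport directions.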

[10] = system: Mus musculus; assay: Toxicity in SCID beige mouse xenografted with human MX1 cells assessed as body weight loss at 200 mg/kg, ip administered qd for 5 days per week up to 3 weeks relative to control; format: organism-based; set-up: dose 200 mg/kg, route intraperitoneal; settings: in vivo; method in brief: as §1
[11] = system: Mus musculus; assay: Toxicity in SCID beige mouse xenografted with human MX1 cells assessed as lethality at 200 mg/kg, ip administered qd for 5 days per week up to 3 weeks; format: organism-based; set-up: dose 200 mg/kg, route intraperitoneal; settings: in vivo
Method in brief: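 Athymic SCID beige mice carrying MX1 breast carcinoma xenografts (BRCA1 deletion, BRCA2 mutation), 8 per group. Treatment began 7 days after tumour cell injection: ip at 200 mg/kg in 10 mL/kg, once daily 5 days/week for 3 weeks, with a vehicle-treated control group. Lethality was scored as deaths per group. Body-weight loss % was recorded alongside, and tumour volume was measured at day +38.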

T1 sequence (P09874 whole entry): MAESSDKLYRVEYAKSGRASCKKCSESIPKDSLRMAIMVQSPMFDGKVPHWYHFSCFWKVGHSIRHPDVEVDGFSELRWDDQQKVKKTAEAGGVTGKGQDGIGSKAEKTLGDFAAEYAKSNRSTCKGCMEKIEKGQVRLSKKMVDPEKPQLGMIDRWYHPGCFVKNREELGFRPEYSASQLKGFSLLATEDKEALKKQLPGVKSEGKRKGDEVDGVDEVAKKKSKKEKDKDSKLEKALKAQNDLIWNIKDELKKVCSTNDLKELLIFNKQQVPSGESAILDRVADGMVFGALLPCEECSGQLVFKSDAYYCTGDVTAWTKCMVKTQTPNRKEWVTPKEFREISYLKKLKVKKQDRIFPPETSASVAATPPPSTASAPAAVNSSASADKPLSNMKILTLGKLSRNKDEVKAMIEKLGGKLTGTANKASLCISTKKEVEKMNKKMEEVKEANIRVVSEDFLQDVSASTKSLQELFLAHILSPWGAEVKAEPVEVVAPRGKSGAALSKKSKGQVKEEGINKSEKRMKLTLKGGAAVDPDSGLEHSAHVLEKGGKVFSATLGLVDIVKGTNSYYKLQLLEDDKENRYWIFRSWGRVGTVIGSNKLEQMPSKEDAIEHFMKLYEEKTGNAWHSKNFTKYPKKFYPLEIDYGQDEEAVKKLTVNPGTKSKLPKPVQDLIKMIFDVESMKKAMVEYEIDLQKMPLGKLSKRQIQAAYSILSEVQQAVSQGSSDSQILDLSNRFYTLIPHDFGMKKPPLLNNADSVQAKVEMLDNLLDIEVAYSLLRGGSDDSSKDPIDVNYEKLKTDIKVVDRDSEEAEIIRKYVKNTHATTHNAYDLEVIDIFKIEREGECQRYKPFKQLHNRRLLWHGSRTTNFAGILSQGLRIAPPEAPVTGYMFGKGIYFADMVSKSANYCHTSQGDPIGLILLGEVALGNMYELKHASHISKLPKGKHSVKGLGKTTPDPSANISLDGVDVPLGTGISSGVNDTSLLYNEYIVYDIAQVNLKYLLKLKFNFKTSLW

Row | SMILES | IC50 [1] [nM] | also measured
1 | NC(=O)C1CCN(C(=O)CCc2nc(O)c3ccccc3n2)CC1 | 270 | –
2 | NC(=O)c1ccccc1OCC(=O)N1CCc2ccccc2C1 | 42.9 | –
3 | Cc1ccc2c(c1)CCCN2C(=O)CCc1nc2ccccc2c(=O)[nH]1 | 1030 | –
4 | Cc1oc(C(N)=O)cc1COc1ccccc1C(N)=O | 1660 | –
5 | CN(C)CC(C)(C)CN/C=C1/C(=O)NC(=O)c2ccccc21 | 87.4 | –
6 | O=C(CCc1nc2ccccc2c(=O)[nH]1)N1CCN(C(=O)c2ccco2)CC1 | 28.5 | –
7 | O=C(CCc1nc2ccccc2c(=O)[nH]1)N1CCN(C(=O)C2CC2)CC1 | 67.1 | EC50 [2]: 707 nM; IC50 [3]: 51100 nM
8 | O=C(CCc1nc2ccccc2c(=O)[nH]1)N1CCN(C(=O)C2CCCC2)CC1 | 110 | –
9 | O=C(CCc1nc2ccccc2c(=O)[nH]1)N1CCN(C(=O)C2CCCO2)CC1 (stereo not drawn) | 130 | –
10 | O=C(CCc1nc2ccccc2c(=O)[nH]1)N1CCN(C(=O)c2cccs2)CC1 | 9.8 | Activity [4]: 47%; half-life [5]: 9.73 h; remaining at 2 h [6]: 50%; blood plasma ratio at 1 h [7]: 0.4; Activity [8]: Not Active; efflux ratio [9]: 5.8; EC50 [2]: 256 nM; Activity [10]: 10%; Activity [11]: Non-toxic; IC50 [3]: 17300 nM
11 | O=C(CCc1nc2ccccc2c(=O)[nH]1)N1CCN(C(=O)c2ccc[nH]2)CC1 | 29.5 | EC50 [2]: 865 nM; IC50 [3]: 18100 nM
12 | Cc1c(C(=O)N2CCN(C(=O)CCc3nc4ccccc4c(=O)[nH]3)CC2)oc2ccccc12 | 130 | –
13 | O=C(CCc1nc2ccccc2c(=O)[nH]1)N1CCN(C(=O)c2ccc(F)cc2)CC1 | 56.1 | half-life [5]: 10.3 h; remaining at 2 h [6]: 57%; blood plasma ratio at 1 h [7]: 0.4; Activity [8]: Not Active; efflux ratio [9]: 6; EC50 [2]: 467 nM; IC50 [3]: 19500 nM
14 | C=CCOC(=O)N1CCCC(C(=O)N2CCN(C(=O)CCc3nc4ccccc4c(=O)[nH]3)CC2)C1 (stereo not drawn) | 300 | –
15 | O=C(CCc1nc2ccccc2c(=O)[nH]1)N1CCN(C(=O)C2CCCNC2)CC1 (stereo not drawn) | 31.9 | –
16 | C=CCN1CCCC(C(=O)N2CCN(C(=O)CCc3nc4ccccc4c(=O)[nH]3)CC2)C1 (stereo not drawn) | 220 | –
17 | CC(=O)c1ccc(NC(=O)CCn2c(=O)[nH]c(=O)c3ccccc32)cc1 | 87.6 | –
18 | O=C(Cc1n[nH]c(=O)c2ccccc12)NCc1ccc(N2CCOCC2)nc1 | 49.8 | –
19 | O=C1NC(=O)c2ccccc2/C1=C\Nc1ccccc1N1CCCCC1 | 1210 | –
20 | O=C1NC(=O)c2ccccc2/C1=C\c1ccc(F)cc1 | 2540 | –
21 | O=C1CN(C(=O)CCc2nc3ccccc3c(=O)[nH]2)CCN1 | 190 | –

Row | SMILES | IC50 [1] [nM] | also measured
22 | NC(=O)c1ccc(NC(=O)CCCc2nc3ccccc3c(=O)[nH]2)cc1 | 4700 | –
23 | O=C1CN(C(=O)CSc2nc3ccccc3c(=O)[nH]2)c2ccccc2N1 | 540 | –
24 | NC(=O)c1ccc(NC(=O)CCn2c(=O)[nH]c(=O)c3ccccc32)cc1 | 130 | –
25 | CC(=O)Nc1ccc(NC(=O)CCn2c(=O)[nH]c(=O)c3ccccc32)cc1 | 760 | –
26 | NS(=O)(=O)Nc1ccc(NC(=O)CCn2c(=O)[nH]c(=O)c3ccccc32)cc1 | 410 | –
27 | O=C(CCn1c(=O)[nH]c(=O)c2ccccc21)Nc1ccccc1F | 1520 | –
28 | Cc1ccc(NC(=O)CCn2c(=O)[nH]c(=O)c3ccccc32)c(O)c1 | 350 | –
29 | Cc1ccc(NS(=O)(=O)c2ccc(NC(=O)Cn3c(=O)[nH]c(=O)c4ccccc43)cc2C)c(C)c1 | 1280 | –
30 | O=C(c1n[nH]c(=O)c2ccccc12)N1CCN(/C=C/c2ccccc2)CC1 | 260 | –
31 | CC(NC(=O)Cc1n[nH]c(=O)c2ccccc12)c1ccc2c(c1)CCCC2 (stereo not drawn) | 1860 | –
32 | O=C(Cc1n[nH]c(=O)c2ccccc12)NCCc1ccc2c(c1)OCCO2 | 280 | –
33 | O=C(Cc1n[nH]c(=O)c2ccccc12)NCc1ccc(S(=O)(=O)N2CCOCC2)cc1 | 600 | –
34 | O=C(CN1CCN(C(=O)Cc2n[nH]c(=O)c3ccccc23)CC1)Nc1cccc(F)c1 | 1100 | –
35 | CCN(CC(=O)Cc1c(F)cccc1F)C(=O)Cc1n[nH]c(=O)c2ccccc12 | 600 | –
36 | O=C(Cc1n[nH]c(=O)c2ccccc12)NCC(c1ccccc1Cl)N1CCCC1 (stereo not drawn) | 1960 | –
37 | NC(=O)c1ccc(COc2ccccc2C(N)=O)cc1 | 820 | –
38 | CC(NC(=O)COc1ccccc1C(N)=O)c1ccccc1 (stereo not drawn) | 820 | –
39 | NC(=O)c1ccccc1OCC(=O)N1CC(=O)Nc2cc(C(F)(F)F)ccc21 | 1060 | –
40 | CC(=O)c1ccc(N2CCN(C(=O)COc3ccccc3C(N)=O)CC2)c(F)c1 | 280 | –
41 | CC(C)NS(=O)(=O)c1ccc(NC(=O)Cc2n[nH]c(=O)c3ccccc23)cc1 | 690 | –
42 | Cn1nnc2c(C(N)=O)ncn2c1=O [TEMOZOLOMIDE] | – | IC50 [3]: 120000 nM

— ChEMBL document CHEMBL3102760, “Novel PARP-1 inhibitors based on a 2-propanoyl-3H-quinazolin-4-one scaffold” (Bioorg Med Chem Lett, 2014)
